Activity calls are given as the source filed them. The calls are words filed in the database; no cut-off is given here.
Legend:
T47D = assay: Growth inhibition of human T47D cells after 48 hrs by MTT assay; assay type: functional
Summary of the method: (§1)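 Cancer cell lines sourced from the National Cancer Institute (USA). Cells kept in appropriate growth medium at 37 °C, 95% humidity, 5% CO2. Antiproliferation read by tetrazolium (MTT) assay. GI50 values were determined only for compounds selected after an initial single-concentration screen.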

[1] = n-octanol-PBS distribution co-efficient, log D of compound at pH 7.4 by shake flask method; assay type: physicochemical
[2] = Half life in rat hepatocytes at 3 uM after 180 mins by LC-MS/MS analysis; assay type: ADME, cell-based, Hepatocyte
Salmonella typhimurium [3] = assay: Mutagenicity in Salmonella typhimurium TA102 at 50 ug/plate in presence of liver S9 fraction by Ames test; assay type: toxicity; conditions: salmonella enterica subsp. enterica serovar typhimurium
CDK3/Cyclin E = CDK3/Cyclin E (Homo sapiens, UniProt Q00526); assay: Inhibition of CDK3/cyclin E (unknown origin) after 30 mins in presence of [33P]-gamma-ATP by filter binding assay; assay type: protein-complex assay
[4] = molecular target: Cyclin-dependent kinase 5/CDK5 activator 1 (Homo sapiens, UniProt Q00535); assay: Inhibition of CDK5/cyclin p35 (unknown origin) after 30 mins in presence of [33P]-gamma-ATP by filter binding assay; assay type: protein-complex assay
[5] = AUC (0 to infinity) in BALB/c mouse at 10 mg/kg, po by LC-MS/MS analysis; assay type: ADME, organism-based; parameters: dose 10 mg/kg, time infinity, route oral; conditions: in vivo
HOP-62 = assay: Growth inhibition of human HOP62 cells after 48 hrs by MTT assay; assay type: functional; conditions: HOP-62, 48 h; summary of the method: as §1
[6] = Half life in dog liver microsomes at 100 uM after 30 mins by LC-MS/MS analysis; assay type: ADME, Canis lupus familiaris, microsome
[7] = Growth inhibition of human HEK293 cells after 48 hrs by MTT assay; assay type: cell-based
[8] = Chemical stability of compound in hydrochloric acid buffer at pH 1.2 assessed as parent compound remaining at 120 ug/ml after 24 hrs by HPLC method; assay type: physicochemical; conditions: read-out: Stability
HCT-116 [9] = assay: Antitumor activity against human HCT116 cells xenografted in CD1 nude mouse assessed as tumor growth inhibition at 25 mg/kg, po qd administered on day 10 to 25 post tumor inoculation; assay type: functional, organism-based
[10] = Pancreas to plasma partition coefficient, Kp of the compound in BALB/c mouse at 30 mg/kg, po measured at 0.5 hrs; assay type: ADME, organism-based; conditions: pancreas and plasma
[11] = molecular target: Cyclin-dependent kinase 4/cyclin D1 (Homo sapiens) (UniProt P11802+P24385); assay: Inhibition of full length wild type human CDK4/cyclin D1 expressed in mammalian expression system at 0.5 uM by KINOMEscan method relative to control
Summary of the method: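 Competition binding screen (KINOMEscan) at 0.5 μM; primary binding read out as % of control, lower values indicating stronger interaction.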

MIA PaCa-2 [12] = assay: Cell cycle arrest in human MIAPaCa2 cells assessed as accumulation at G1 phase at 1.5 uM after 24 hrs by propidium iodide staining-based flow cytometric method (reference value: 36%); assay type: functional
Salmonella typhimurium [13] = assay: Mutagenicity in Salmonella typhimurium TA1535 at 50 ug/plate in presence of liver S9 fraction by Ames test; assay type: toxicity; conditions: salmonella enterica subsp. enterica serovar typhimurium
[14] = AUC in BALB/c mouse at 3 mg/kg, po by LC-MS/MS analysis; assay type: ADME, organism-based; conditions: in vivo
[15] = Growth inhibition of human NCI-H322 cells after 48 hrs by MTT assay; assay type: functional; conditions: NCI-H322, 48 h; summary of the method: as §1
[16] = Elimination half life in BALB/c mouse at 10 mg/kg, po by LC-MS/MS analysis; assay type: ADME, organism-based; conditions: in vivo, read-out: beta t1/2 (converted)
Cytochrome P450 2D6 = Cytochrome P450 2D6 (Homo sapiens, UniProt P10635); assay: Time-dependent inhibition of human CYP2D6 at 2 uM using fluorogenic substrate by fluorometric method; assay type: ADME
Mus musculus = assay: Toxicity in CD1 nude mouse xenografted with human MOLT4 cells assessed as change in body weight at 25 to 75 mg/kg, po qd administered on day 10 to 25 post tumor inoculation; assay type: organism-based; conditions: in vivo
CDK9/Cyclin K = CDK9/Cyclin K (Homo sapiens, UniProt P50750); assay: Inhibition of CDK9/cyclin K (unknown origin) after 30 mins in presence of [33P]-gamma-ATP by filter binding assay; assay type: protein-complex assay
[17] = Intrinsic clearance in rat liver microsomes assessed per mg of protein at 100 uM after 30 mins by LC-MS/MS analysis; assay type: ADME, microsome; conditions: read-out: CLH
CDK2/Cyclin O = CDK2/Cyclin O (Homo sapiens, UniProt P22674+P24941); assay: Inhibition of CDK2/cyclin O (unknown origin) after 30 mins in presence of [33P]-gamma-ATP by filter binding assay; assay type: protein-complex assay
[18] = AUC in Sprague-Dawley rat at 3 mg/kg, po by LC-MS/MS analysis; assay type: ADME, organism-based; conditions: in vivo
[19] = Initial concentration in BALB/c mouse at 1 mg/kg, iv by LC-MS/MS analysis; assay type: ADME, organism-based; conditions: in vivo
[20] = Half life in BALB/c mouse at 30 mg/kg, po by LC-MS/MS analysis; assay type: ADME, organism-based; conditions: in vivo
786-0 = assay: Growth inhibition of human 786-0 cells after 48 hrs by MTT assay; assay type: functional; conditions: 786-0, 48 h; summary of the method: as §1
[21] = Half life in rat liver S9 fraction preincubated for 5 mins followed by NADPH addition measured after 30 mins by LC-MS/MS analysis; assay type: ADME, tissue-based
Summary of the method: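 Parent loss followed over time to give half-life, with NADPH as cofactor for microsomal phase I metabolism.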

[22] = Intrinsic clearance in human liver microsomes assessed per mg of protein at 100 uM after 30 mins by LC-MS/MS analysis; assay type: ADME, microsome; conditions: read-out: CLH
[23] = Intrinsic clearance in monkey liver microsomes assessed per mg of protein at 100 uM after 30 mins by LC-MS/MS analysis; assay type: ADME, Macaca mulatta, microsome; conditions: rhesus monkey, read-out: CLH
MIA PaCa-2 [24] = assay: Growth inhibition of human MIAPaCa2 cells at 10 uM after 48 hrs by MTT assay relative to control; assay type: functional; conditions: MIA PaCa-2, 48 h, read-out: GI
Summary of the method: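 Single-concentration primary screen at 10 μM by MTT assay. Cells were NCI-sourced cancer lines grown in appropriate medium at 37 °C, 95% humidity, 5% CO2. Growth inhibition is expressed relative to control.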

[25] = AUC (0 to infinity) in BALB/c mouse at 1 mg/kg, iv by LC-MS/MS analysis; assay type: ADME, organism-based; parameters: dose 1 mg/kg, route intravenous, time infinity; conditions: in vivo
CDK6/cyclin D1 = CDK6/cyclin D1 (Homo sapiens, UniProt Q00534); assay: Inhibition of CDK6/cyclin D1 (unknown origin) after 30 mins in presence of [33P]-gamma-ATP by filter binding assay; assay type: protein-complex assay
A549 = assay: Growth inhibition of human A549 cells after 48 hrs by MTT assay; assay type: functional; conditions: A549, 48 h; summary of the method: as §1
HCT-116 [26] = assay: Growth inhibition of human HCT116 cells after 48 hrs by MTT assay; assay type: functional; conditions: HCT-116, 48 h; summary of the method: as §1
[27] = molecular target: Cyclin-dependent kinase 7/ cyclin H (Homo sapiens, UniProt P50613); assay: Inhibition of CDK7/cyclin H (unknown origin) after 30 mins in presence of [33P]-gamma-ATP by filter binding assay; assay type: protein-complex assay
[28] = Ratio of Cmax in Sprague-Dawley rat at 30 mg/kg, po to GI50 for human HL60 cells

CDK6/cyclin D1, sequence (P24385 whole entry): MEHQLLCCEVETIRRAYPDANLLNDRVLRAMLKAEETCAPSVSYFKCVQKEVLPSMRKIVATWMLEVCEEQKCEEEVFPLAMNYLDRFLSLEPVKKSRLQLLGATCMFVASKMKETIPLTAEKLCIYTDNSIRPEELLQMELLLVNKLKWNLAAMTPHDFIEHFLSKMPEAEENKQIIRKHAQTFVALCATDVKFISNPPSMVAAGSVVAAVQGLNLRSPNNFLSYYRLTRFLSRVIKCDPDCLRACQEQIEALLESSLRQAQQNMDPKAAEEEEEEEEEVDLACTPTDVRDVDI
CDK6/cyclin D1, sequence (Q00534 whole entry): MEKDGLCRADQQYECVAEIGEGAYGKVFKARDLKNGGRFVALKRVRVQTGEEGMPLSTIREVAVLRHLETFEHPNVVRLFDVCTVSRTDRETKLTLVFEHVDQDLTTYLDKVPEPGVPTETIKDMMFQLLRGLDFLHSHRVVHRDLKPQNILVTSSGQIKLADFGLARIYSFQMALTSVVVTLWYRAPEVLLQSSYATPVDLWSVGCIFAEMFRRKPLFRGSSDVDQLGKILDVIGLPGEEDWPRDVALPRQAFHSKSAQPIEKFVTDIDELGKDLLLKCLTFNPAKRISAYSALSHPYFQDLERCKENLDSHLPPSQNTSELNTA
Cyclin-dependent kinase 5/CDK5 activator 1, sequence (Q00535 whole entry): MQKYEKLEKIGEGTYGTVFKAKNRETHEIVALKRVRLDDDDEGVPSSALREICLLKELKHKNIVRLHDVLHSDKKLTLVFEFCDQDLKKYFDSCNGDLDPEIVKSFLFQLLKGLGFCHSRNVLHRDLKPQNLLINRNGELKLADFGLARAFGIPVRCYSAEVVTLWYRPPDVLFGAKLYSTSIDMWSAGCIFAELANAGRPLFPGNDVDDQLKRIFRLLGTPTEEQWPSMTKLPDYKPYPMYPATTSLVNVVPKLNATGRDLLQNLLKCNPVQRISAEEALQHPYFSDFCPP
Cyclin-dependent kinase 5/CDK5 activator 1, sequence (Q15078 whole entry, further chain): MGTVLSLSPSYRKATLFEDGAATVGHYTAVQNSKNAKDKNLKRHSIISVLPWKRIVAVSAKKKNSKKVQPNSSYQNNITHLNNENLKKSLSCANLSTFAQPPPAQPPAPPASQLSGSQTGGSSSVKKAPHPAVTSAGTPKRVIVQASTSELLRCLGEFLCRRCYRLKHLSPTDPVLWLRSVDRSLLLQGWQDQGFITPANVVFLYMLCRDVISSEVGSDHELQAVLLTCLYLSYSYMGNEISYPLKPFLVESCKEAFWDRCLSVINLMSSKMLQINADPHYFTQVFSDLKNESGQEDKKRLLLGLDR
CDK9/Cyclin K, sequence (P50750 whole entry): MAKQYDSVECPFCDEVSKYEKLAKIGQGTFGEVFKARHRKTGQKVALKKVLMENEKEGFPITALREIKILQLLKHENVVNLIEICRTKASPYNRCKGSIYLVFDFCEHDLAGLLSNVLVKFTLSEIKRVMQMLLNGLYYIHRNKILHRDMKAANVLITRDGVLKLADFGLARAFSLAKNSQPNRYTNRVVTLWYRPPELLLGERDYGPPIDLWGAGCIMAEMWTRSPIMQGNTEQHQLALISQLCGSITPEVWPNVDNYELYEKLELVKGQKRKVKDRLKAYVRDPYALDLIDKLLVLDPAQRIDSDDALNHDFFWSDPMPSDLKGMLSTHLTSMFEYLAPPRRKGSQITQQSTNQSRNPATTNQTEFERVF
CDK9/Cyclin K, sequence (O75909 whole entry, further chain): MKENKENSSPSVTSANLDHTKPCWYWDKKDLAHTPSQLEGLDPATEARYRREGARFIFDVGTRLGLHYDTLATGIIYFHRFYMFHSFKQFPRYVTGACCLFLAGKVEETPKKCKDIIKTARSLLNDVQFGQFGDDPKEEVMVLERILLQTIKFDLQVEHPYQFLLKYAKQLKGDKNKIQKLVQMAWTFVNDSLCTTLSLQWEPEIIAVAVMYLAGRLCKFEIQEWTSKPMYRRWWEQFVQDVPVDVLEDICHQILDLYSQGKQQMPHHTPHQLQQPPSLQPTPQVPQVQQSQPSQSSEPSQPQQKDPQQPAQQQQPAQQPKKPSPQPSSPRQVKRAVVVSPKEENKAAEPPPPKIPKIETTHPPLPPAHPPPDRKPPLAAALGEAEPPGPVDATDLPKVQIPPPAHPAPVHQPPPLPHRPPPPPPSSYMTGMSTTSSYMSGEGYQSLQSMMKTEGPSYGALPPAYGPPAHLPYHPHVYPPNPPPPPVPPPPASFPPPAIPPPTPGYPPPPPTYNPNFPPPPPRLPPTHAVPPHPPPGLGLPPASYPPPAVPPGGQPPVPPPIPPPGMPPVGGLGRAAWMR
Cytochrome P450 2D6, sequence (P10635 whole entry): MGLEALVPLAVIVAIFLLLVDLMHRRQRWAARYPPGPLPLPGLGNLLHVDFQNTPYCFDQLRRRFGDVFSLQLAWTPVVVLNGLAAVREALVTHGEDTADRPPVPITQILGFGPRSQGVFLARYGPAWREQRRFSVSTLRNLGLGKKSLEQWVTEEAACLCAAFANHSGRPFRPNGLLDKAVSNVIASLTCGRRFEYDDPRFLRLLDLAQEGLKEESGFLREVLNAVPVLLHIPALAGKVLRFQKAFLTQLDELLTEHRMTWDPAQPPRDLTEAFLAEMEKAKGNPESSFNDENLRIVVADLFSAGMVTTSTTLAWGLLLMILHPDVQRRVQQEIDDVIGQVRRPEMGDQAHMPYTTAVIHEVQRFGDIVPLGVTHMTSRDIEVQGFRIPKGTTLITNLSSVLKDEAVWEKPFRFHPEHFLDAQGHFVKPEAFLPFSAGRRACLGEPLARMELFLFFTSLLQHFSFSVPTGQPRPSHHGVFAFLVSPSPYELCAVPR
Cyclin-dependent kinase 7/ cyclin H, sequence (P51946 whole entry): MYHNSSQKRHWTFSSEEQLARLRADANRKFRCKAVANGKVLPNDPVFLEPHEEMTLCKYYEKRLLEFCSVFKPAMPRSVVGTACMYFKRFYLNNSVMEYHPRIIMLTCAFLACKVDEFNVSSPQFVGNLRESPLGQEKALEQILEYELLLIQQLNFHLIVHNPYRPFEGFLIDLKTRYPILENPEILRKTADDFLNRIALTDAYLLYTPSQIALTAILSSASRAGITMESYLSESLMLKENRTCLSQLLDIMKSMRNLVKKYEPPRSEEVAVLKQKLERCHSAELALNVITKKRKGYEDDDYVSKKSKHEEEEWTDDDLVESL
Cyclin-dependent kinase 7/ cyclin H, sequence (P50613 whole entry): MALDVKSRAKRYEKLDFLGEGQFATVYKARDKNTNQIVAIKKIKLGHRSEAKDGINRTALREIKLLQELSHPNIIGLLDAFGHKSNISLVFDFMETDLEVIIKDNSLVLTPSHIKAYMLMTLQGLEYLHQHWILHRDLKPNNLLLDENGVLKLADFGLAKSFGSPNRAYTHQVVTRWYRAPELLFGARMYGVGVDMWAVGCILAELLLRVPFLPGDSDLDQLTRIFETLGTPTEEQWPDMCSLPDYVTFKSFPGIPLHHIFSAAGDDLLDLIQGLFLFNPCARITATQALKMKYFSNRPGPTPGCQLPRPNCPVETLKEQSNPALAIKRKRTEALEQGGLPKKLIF
CDK3/Cyclin E, sequence (P24864 whole entry): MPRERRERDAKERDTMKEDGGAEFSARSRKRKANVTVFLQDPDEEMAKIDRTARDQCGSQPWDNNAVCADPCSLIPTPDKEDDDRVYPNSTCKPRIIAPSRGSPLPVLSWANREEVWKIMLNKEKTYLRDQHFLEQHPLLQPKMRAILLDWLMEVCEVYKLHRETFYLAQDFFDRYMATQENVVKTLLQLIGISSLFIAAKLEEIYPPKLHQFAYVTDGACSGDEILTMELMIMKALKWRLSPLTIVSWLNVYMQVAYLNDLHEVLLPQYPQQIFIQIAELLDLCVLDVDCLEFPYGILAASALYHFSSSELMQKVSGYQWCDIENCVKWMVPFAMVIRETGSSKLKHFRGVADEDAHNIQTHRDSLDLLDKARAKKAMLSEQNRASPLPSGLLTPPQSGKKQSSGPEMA
CDK3/Cyclin E, sequence (Q00526 whole entry): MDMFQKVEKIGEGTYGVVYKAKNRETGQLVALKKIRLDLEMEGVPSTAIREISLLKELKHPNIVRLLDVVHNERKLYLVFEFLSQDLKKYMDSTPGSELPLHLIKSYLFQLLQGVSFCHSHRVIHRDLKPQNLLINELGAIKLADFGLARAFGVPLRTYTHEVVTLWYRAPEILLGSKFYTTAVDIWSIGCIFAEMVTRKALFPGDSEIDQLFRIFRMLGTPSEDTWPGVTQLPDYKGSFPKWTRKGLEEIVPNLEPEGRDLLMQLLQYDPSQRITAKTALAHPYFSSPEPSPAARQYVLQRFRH

Compound: CN1CC[C@H](c2c(O)cc(O)c3c(=O)cc(/C=C/c4c(Cl)cccc4Cl)oc23)[C@H](O)C1
- GI50 (T47D): 6000 nM
- logD [1]: 1.65
- half-life at 3 µM [2]: 6.27 h
- Activity (Salmonella typhimurium [3]): Non-Toxic
- IC50 (CDK3/Cyclin E): > 1000 nM
- IC50 [4]: 15.7 nM
- AUC(0-inf) [5]: 4.4 µM·h
- GI50 (HOP-62): 7000 nM
- half-life at 100 µM [6]: 0.4 h
- GI50 at 48 h [7]: 22000 nM
- remaining at 24 h, 120 ug/ml [8]: 100%
- TGI (HCT-116 [9]): inactive
- Kp at 0.5 h [10]: 14.2
- inhibition [11]: > 98%
- Activity (MIA PaCa-2 [12]): 48%
- Activity (Salmonella typhimurium [13]): Non-Toxic
- AUC [14]: 0.643 µM·h
- GI50 [15]: 2000 nM
- half-life [16]: 4.65 h
- TDI (Cytochrome P450 2D6): Not Active
- Activity (Mus musculus): Non-Toxic
- IC50 (CDK9/Cyclin K): 412 nM
- microsomal CLint at 100 µM [17]: < 13 µL/min/mg
- IC50 (CDK2/Cyclin O): 138 nM
- AUC [18]: 1.44 µM·h
- C0 [19]: 859 ng/mL
- half-life [20]: 3.62 h
- GI50 (786-0): 6000 nM
- half-life [21]: 0.517 h
- microsomal CLint at 100 µM [22]: < 8.6 µL/min/mg
- microsomal CLint at 100 µM [23]: 54.8 µL/min/mg
- inhibition of growth at 10 µM (MIA PaCa-2 [24]): 88%
- AUC(0-inf) [25]: 0.653 µM·h
- IC50 (CDK6/cyclin D1): 45 nM
- GI50 (A549): 4000 nM
- GI50 (HCT-116 [26]): 5000 nM
- IC50 [27]: 711 nM
- Ratio [28]: 4

From ChEMBL document CHEMBL4043283, “Discovery and Preclinical Development of IIIM-290, an Orally Active Potent Cyclin-Dependent Kinase Inhibitor” (J Med Chem, 2018)
